In assay [1] the test system is Mus musculus. Put plainly: Antiinflammatory activity, assessed by the carrageenan paw edema test in mice. Type of assay: functional. The procedure, abridged:
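Mice dosed orally with compound at 20 mg/kg (reference at 10 mg/kg) in Tween 80/saline 1/99 v/v, 1 h before subplantar 3% w/v carrageenan (0.05 mL) in right hind paw. Paw volumes by plethysmometer at 1, 3 and 5 h; edema values at 3 h. Mean ± SEM, n 6-12; ANOVA with Dunnett's t-test.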
For orientation: The carrageenan paw model is a standard test of acute inflammation.

The species entered for assay [2] is Mus musculus. Put plainly: PGE-2 level was assayed in RAW 264.7 macrophages after a 20h stimulation with LPS followed by incubation with compound and arachidonic acid for 2 hr. Type of assay: functional. Put shortly: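 RAW 264.7 cells first stimulated with LPS for 20 h, then washed and incubated 2 h with compound plus arachidonic acid. PGE₂ measured to assess COX-2 activity in intact cells.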

For assay [3], the species on record is Mus musculus. In words: PGE-2 levels were assayed in LPS stimulated RAW 264.7 macrophages for 20h in either presence or absence of compound. Type of assay: functional. The procedure, abridged:
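Murine RAW 264.7 cells grown in DMEM with 2 mM glutamine, antibiotics and 10% FBS. Cells at 2 × 10⁶/mL exposed to E. coli LPS 1 µg/mL, 37 °C, 20 h, with compound or vehicle. PGE₂ in supernatants by radioimmunoassay. […] Cytotoxicity checked by MTT reduction.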

In assay [4] the test system is Mus musculus. Put plainly: PGE-2 levels were assayed in inflamed paw after 5 hr carrageenan paw edema test in mice. The assay is classed as functional. The procedure, abridged:
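Carrageenan-injected mice (oral compound 1 h prior, Tween 80/saline vehicle) killed by cervical dislocation 5 h after carrageenan. Right hind paws homogenized and PGE₂ measured in homogenates; stomachs handled the same way. Mean ± SEM, n 6-12; ANOVA with Dunnett's t-test.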

The nature of assay [5]: (§1) Inhibition of chemiluminescence generated by hypoxanthine/ xanthine oxidase was determined. Also on record: concentration or dose not given beside the values. Conditions: concentration not given here. Put shortly:
(§2)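 Cell-free superoxide made by the hypoxanthine/xanthine oxidase system, with chemiluminescence recorded.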

Assay [6] is filed under the species Homo sapiens. Put plainly: Percent inhibition of neutrophils (chemiluminescence) was determined at 10 uM concentration in TPA-induced luminol chemiluminescence assay.
For assay [7], the species on record is Mus musculus. In words: Inhibitory activity against LPS stimulated RAW 264.7 macrophages. Conditions: RAW264.7. The assay is classed as functional. The procedure, abridged: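 Murine RAW 264.7 cells grown in DMEM with 2 mM glutamine, antibiotics and 10% FBS. Cells at 2 × 10⁶/mL exposed to E. coli LPS 1 µg/mL, 37 °C, 20 h, with compound or vehicle. PGE₂ in supernatants by radioimmunoassay. Cytotoxicity checked by MTT reduction.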

Assay [8] is described as follows: Percentage inhibition of H/XO (chemiluminescence) was determined at 10 uM concentration. The procedure, abridged:
as §2

The species named for assay [9] is Homo sapiens. In words: Percent inhibition of neutrophils (chemiluminescence) was determined at 10 uM concentration. The assay is classed as functional. The procedure, abridged:
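Purified human neutrophils at 2.5 × 10⁶ cells/mL with luminol 40 µM and TPA 1 µM; chemiluminescence recorded. Compounds tested at 10 µM; mean ± SEM.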

Assay [10] is described as follows: as §1. Conditions: concentration not given here. The procedure, abridged:
as §2

Broadly, the inhibition is the drop in the measured response relative to a control, in per cent. In the assay with Mus musculus [1], `CCOC(=O)c1cc2ccccn2c(=O)n1` registered an Edema of 121.9 µL. For the same molecule, the results for the “PGE2 Level” value in the assay filed under Mus musculus [2], in the assay listed under Mus musculus [3] and in the assay with Mus musculus [4] were 10.6 ng/mL, 16.9 ng/mL and 85.4 ng/mL, respectively. In addition, in assay [5], the inhibition was found to be 26.6%. In the assay filed under Homo sapiens [6], the inhibition at 10 µM was determined as 29.9%.
By IC50 is commonly meant the concentration that inhibits the measured activity by half. `CS(=O)(=O)Nc1ccc([N+](=O)[O-])cc1OC1CCCCC1` [NS-398] registered an Edema in the assay with Mus musculus [1] of 97.2 µL. Moreover, the PGE2 Level in the assay listed under Mus musculus [2] came to 2.1 ng/mL; in the assay listed under Mus musculus [3], 3.7 ng/mL; in the assay with Mus musculus [4] it was 53 ng/mL. Further, half-maximal inhibition in the assay filed under Mus musculus [7] (IC50) was put at 2.1 nM.
`CCOC(=O)c1cc2ccccn2/c(=N/c2ccccc2)n1` registered an Edema in the assay with Mus musculus [1] of 82.2 µL. For the same molecule, the “PGE2 Level” value in the assay filed under Mus musculus [2] was determined as 11 ng/mL; in the assay filed under Mus musculus [3] it was 10.9 ng/mL; in the assay on Mus musculus [4] it was 70.6 ng/mL. Besides, the inhibition in assay [8] is 57.1%. Besides, the inhibition at 10 µM in the assay listed under Homo sapiens [9] is 52.3%.
In the case of `CCOC(=O)c1cc2ccccn2/c(=N/c2ccc(F)cc2)n1`, in the assay with Mus musculus [1], the Edema stood at 103.9 µL. Moreover, the “PGE2 Level” value in the assay listed under Mus musculus [2] worked out at 8.9 ng/mL; in the assay filed under Mus musculus [3] it was 11.8 ng/mL; in the assay on Mus musculus [4], 82.5 ng/mL. This molecule yielded a concentration for half-maximal inhibition (IC50) in the assay listed under Mus musculus [7] of 1500 nM. Further, the inhibition in assay [5] is 49.6%. In the assay listed under Homo sapiens [6], this molecule displayed an inhibition at 10 µM of 44.4%.
Regarding `CCOC(=O)c1cc2ccccn2/c(=N/c2ccc(C)cc2)n1`, the Edema in the assay on Mus musculus [1] amounted to 92.4 µL. Moreover, the results for the “PGE2 Level” value in the assay listed under Mus musculus [2], in the assay listed under Mus musculus [3] and with Mus musculus [4] were 13.5 ng/mL, 13.3 ng/mL and 71 ng/mL, respectively. The half-maximal inhibitory concentration (IC50) in the assay filed under Mus musculus [7] was 1700 nM. Further, the inhibition in assay [8] turned out to be 49.1%. The molecule also returned an inhibition at 10 µM in the assay filed under Homo sapiens [9] of 31.1%.
For `CCOC(=O)c1cc2ccccn2/c(=N/c2ccc(OC)cc2)n1`, the Edema in the assay with Mus musculus [1] was found to be 91.6 µL. Further, the “PGE2 Level” value worked out at 9.6 ng/mL in the assay listed under Mus musculus [2], 12 ng/mL in the assay filed under Mus musculus [3] and 78.7 ng/mL in the assay on Mus musculus [4]. This molecule also yielded a concentration for half-maximal inhibition (IC50) in the assay listed under Mus musculus [7] of 3500 nM. The same molecule showed an inhibition in assay [8] of 93.3%. The molecule also registered an inhibition at 10 µM in the assay listed under Homo sapiens [6] of 75.9%.
`CCOC(=O)c1cc2ccccn2/c(=N/c2ccc(Cl)cc2)n1`: the Edema with Mus musculus [1] is 102 µL. Further, the figures for the “PGE2 Level” value in the assay listed under Mus musculus [2], in the assay listed under Mus musculus [3] and in the assay on Mus musculus [4] were 10.6 ng/mL, 8.2 ng/mL and 83.3 ng/mL, respectively. Further, 400 nM corresponded to half-maximal inhibition in the assay filed under Mus musculus [7] (IC50). In assay [5], this molecule showed an inhibition of 31.3%. The same molecule displayed an inhibition at 10 µM in the assay filed under Homo sapiens [6] of 38.8%.
`[S-]c1nc2ccccc2c2cccc[n+]12`: the PGE2 Level in the assay listed under Mus musculus [2] stood at 10.3 ng/mL; in the assay listed under Mus musculus [3] it was 16.9 ng/mL. In addition, the inhibition in assay [10] was found to be 51.6%. The molecule also came in with an inhibition at 10 µM in the assay filed under Homo sapiens [6] of 53.7%.
`CCOC(=O)c1cc2ccccn2/c(=N/c2ccc(Br)cc2)n1`: the Edema in the assay with Mus musculus [1] was found to be 80.8 µL. Besides, the “PGE2 Level” value is 9.5 ng/mL in the assay listed under Mus musculus [2], 14.8 ng/mL in the assay listed under Mus musculus [3] and 76.9 ng/mL in the assay with Mus musculus [4]. In addition, in assay [5], the inhibition amounted to 32.2%. The inhibition at 10 µM in the assay filed under Homo sapiens [6] came out at 24.8%.
With `CCOC(=O)c1cc2ccccn2c(=S)n1`, the Edema with Mus musculus [1] was 105.2 µL. Also, the entries for the “PGE2 Level” value in the assay filed under Mus musculus [2], in the assay listed under Mus musculus [3] and in the assay on Mus musculus [4] were 8.2 ng/mL, 12.8 ng/mL and 89.7 ng/mL, respectively. The same molecule had a half-maximal inhibitory concentration (IC50) in the assay listed under Mus musculus [7] of 1700 nM. In addition, the inhibition in assay [5] was determined as 43.3%. For the same molecule, in the assay filed under Homo sapiens [6], the inhibition at 10 µM is 51.8%.

Source of the values: ChEMBL document CHEMBL1134367, “Solid-phase synthesis and inhibitory effects of some pyrido[1,2-c]pyrimidine derivatives on leukocyte formations and experimental inflammation” (J Med Chem, 2001).
